In ChEMBL document CHEMBL2177069, “Novel peptidomimetic compounds containing redox active chalcogens and quinones as potential anticancer agents” (Eur J Med Chem, 2012):
Calls of active or inactive are those of the source. No cut-off for these calls is given here.

Legend:
OVCAR-4 = experiment: Cytotoxicity against human OVCAR4 cells; format: functional
OVCAR-3 = experiment: Cytotoxicity against human OVCAR3 cells; format: functional
Hs-578T = experiment: Cytotoxicity against human Hs578T cells; format: functional
Saccharomyces cerevisiae [1] = experiment: Growth inhibition of SOD1-deficient Saccharomyces cerevisiae YJR104C mutant at 20 ug/disc after 24 to 48 hrs by agar diffusion assay; format: functional; details: read-out: DIZ
Outline: (§1)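 S. cerevisiae deletion mutants or wild type grown on YPD, seeded into liquid agar medium at an optical density of 0.1. 6 mm paper discs soaked with methanolic compound solution were placed on the plates and incubated at 30 °C. Growth was checked after 1 and 2 days, and the inhibition zone diameter was recorded in mm.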

K562 = experiment: Cytotoxicity against human K562 cells; format: functional
SK-OV-3 = experiment: Cytotoxicity against human SKOV3 cells; format: functional
A-431 = experiment: Cytotoxicity against human A431 cells after 24 hrs by MTT assay; format: functional, cell-based; details: A-431, 24 h
Outline: (§2)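 MTT assay. Cells were seeded at 50,000 cells/mL in medium with 10% fetal calf serum and grown for two days at 37 °C, 10% CO2. Serial dilutions of compound were then added for 24 h. MTT was added (final 0.5 mg/mL) for 2 h, and the formazan was pelleted, washed, dissolved in isopropanol with 0.4% HCl and read at 590 nm. IC50 is the concentration giving 50% of untreated-control absorbance, taken from dose-response curves; mean of two parallel experiments.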

BT-549 = experiment: Cytotoxicity against human BT549 cells; format: functional
UO-31 = experiment: Cytotoxicity against human UO31 cells; format: functional
Saccharomyces cerevisiae [2] = experiment: Growth inhibition of UFD2-deficient Saccharomyces cerevisiae YDL190C mutant at 20 ug/disc after 24 to 48 hrs by agar diffusion assay; format: functional; details: read-out: DIZ; outline: as §1
A549 = experiment: Cytotoxicity against human A549 cells; format: functional
Malme-3M = experiment: Cytotoxicity against human MALME-3M cells; format: functional
PtK2 [3] = experiment: Induction of oxidative stress in potoroo PtK2 cells assessed as reduction in cell adhesion after 24 hrs by immunofluorescence microscopic analysis; format: functional, cell-based; details: Potorous tridactylus
Outline: (§3)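 PtK2 cells were grown on coverslips and treated once semi-confluent, for 24 h. Cells were fixed with 3.7% paraformaldehyde followed by 0.1% Triton X-100, or with cold methanol/acetone 50:50. Primary and secondary antibodies were applied for 45 min each: anti-GRP94 for ER, anti-α-tubulin. Actin was stained with phalloidin and nuclei with DAPI. Imaging was by fluorescence microscopy with a CCD camera.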

SF-268 = experiment: Cytotoxicity against human SF268 cells; format: functional
HUVEC = experiment: Cytotoxicity against human HUVEC cells after 24 hrs by MTT assay; format: cell-based; outline: as §2
PtK2 [4] = experiment: Induction of oxidative stress in potoroo PtK2 cells assessed as change in microtubular network after 24 hrs by immunofluorescence microscopic analysis; format: functional, cell-based; details: Potorous tridactylus; outline: as §3
MOLT-4 = experiment: Cytotoxicity against human MOLT4 cells; format: functional
PtK2 [5] = experiment: Induction of oxidative stress in potoroo PtK2 cells assessed as hole in the endoplasmic reticulum after 24 hrs by immunofluorescence microscopic analysis; format: functional, cell-based; details: Potorous tridactylus; outline: as §3
NCI-H226 = experiment: Cytotoxicity against human NCI-H226 cells; format: functional
SF-539 = experiment: Cytotoxicity against human SF539 cells; format: functional
RXF 393 = experiment: Cytotoxicity against human RXF393 cells; format: functional
Saccharomyces cerevisiae [6] = experiment: Growth inhibition of COX17-deficient Saccharomyces cerevisiae YLL009C mutant at 20 ug/disc after 24 to 48 hrs by agar diffusion assay; format: functional; details: read-out: DIZ; outline: as §1
UACC-257 = experiment: Cytotoxicity against human UACC257 cells; format: functional
Saccharomyces cerevisiae [7] = experiment: Growth inhibition of SOD2-deficient Saccharomyces cerevisiae YHR008C mutant at 20 ug/disc 24 to 48 hrs by agar diffusion assay; format: functional; details: read-out: DIZ; outline: as §1
CAKI-1 = experiment: Cytotoxicity against human Caki1 cells; format: functional
KM12 = experiment: Cytotoxicity against human KM12 cells; format: functional
Saccharomyces cerevisiae [8] = experiment: Growth inhibition of WSC4-deficient Saccharomyces cerevisiae YHL028W mutant at 20 ug/disc 24 to 48 hrs by agar diffusion assay; format: functional; details: read-out: DIZ; outline: as §1
HOP-92 = experiment: Cytotoxicity against human HOP92 cells; format: functional
PC-3 = experiment: Cytotoxicity against human PC3 cells; format: functional
HCC 2998 = experiment: Cytotoxicity against human HCC2998 cells; format: functional
Saccharomyces cerevisiae [9] = experiment: Growth inhibition of POS5-deficient Saccharomyces cerevisiae YPL188W mutant at 20 ug/disc after 24 to 48 hrs by agar diffusion assay; format: functional; details: read-out: DIZ; outline: as §1
NCI-H522 = experiment: Cytotoxicity against human NCI-H522 cells; format: functional
ACHN = experiment: Cytotoxicity against human ACHN cells; format: functional
Saccharomyces cerevisiae [10] = experiment: Growth inhibition of RCK1-deficient Saccharomyces cerevisiae YGL158W mutant at 20 ug/disc after 24 to 48 hrs by agar diffusion assay; format: functional; details: read-out: DIZ; outline: as §1
NCI-H460 = experiment: Cytotoxicity against human NCI-H460 cells; format: functional
OVCAR-8 = experiment: Cytotoxicity against human OVCAR8 cells; format: functional
PtK2 [11] = experiment: Induction of oxidative stress in potoroo PtK2 cells assessed as change in cell morphology after 24 hrs by immunofluorescence microscopic analysis; format: functional, cell-based; details: Potorous tridactylus; outline: as §3
MCF7 = experiment: Cytotoxicity against human MCF7 cells; format: functional
PtK2 [12] = experiment: Induction of oxidative stress in potoroo PtK2 cells assessed as reduction in actin stress fibres after 24 hrs by immunofluorescence microscopic analysis; format: functional, cell-based; details: Potorous tridactylus; outline: as §3

Work on `CC1=C([Se]CC(OC(=O)[C@@H](CO)NC(=O)OC(C)(C)C)C(=O)NC(C)(C)C)C(=O)c2ccccc2C1=O` (stereo not given in full) yielded a GI50 (OVCAR-4) of 1.23 µM, an LC50 (OVCAR-4) of 5.01 µM and a TGI (OVCAR-4; read-out: pTGI (converted)) of 2.51 µM. For the same compound, the GI50 (OVCAR-3) was 1.78 µM, the LC50 (OVCAR-3) was 5.62 µM and the TGI (OVCAR-3; read-out: pTGI (converted)) was 3.16 µM. For the same compound, the GI50 (Hs-578T) was 2.82 µM, the LC50 (Hs-578T) was > 100 µM and the zone of inhibition at 20 µg/disc (Saccharomyces cerevisiae [1]) was 22 mm. For the same compound, the GI50 (K562) was 1.35 µM, the LC50 (K562) was > 100 µM and the GI50 (SK-OV-3) was 1.26 µM. The LC50 (SK-OV-3) was 5.13 µM, the TGI (SK-OV-3; read-out: pTGI (converted)) was 2.57 µM and the IC50 (A-431) was 2 µM. The GI50 (BT-549) was 1.58 µM, the LC50 (BT-549) was 5.37 µM and the TGI (BT-549; read-out: pTGI (converted)) was 2.95 µM. For the same compound, the GI50 (UO-31) was 1.45 µM, the LC50 (UO-31) was 6.03 µM and the TGI (UO-31; read-out: pTGI (converted)) was 2.95 µM. For the same compound, the zone of inhibition at 20 µg/disc (Saccharomyces cerevisiae [2]) was 13 mm, the GI50 (A549) was 1.82 µM and the LC50 (A549) was 89.1 µM. For the same compound, the TGI (A549; read-out: pTGI (converted)) was 9.33 µM, the GI50 (Malme-3M) was 2.04 µM and the LC50 (Malme-3M) was 6.92 µM. The TGI (Malme-3M; read-out: pTGI (converted)) was 3.8 µM, the Activity (PtK2 [3]) was “Active” and the GI50 (SF-268) was 1.91 µM. The LC50 (SF-268) was 5.89 µM, the TGI (SF-268; read-out: pTGI (converted)) was 3.31 µM and the IC50 (HUVEC) was 3 µM. For the same compound, the Activity (PtK2 [4]) was “inactive”, the GI50 (MOLT-4) was 0.447 µM and the LC50 (MOLT-4) was > 100 µM. For the same compound, the Activity (PtK2 [5]) was “Active”, the GI50 (NCI-H226) was 1.95 µM and the CC50 (NCI-H226; read-out: pLC50 (the source's name) (converted)) was 9.12 µM. It also gave a TGI (NCI-H226; read-out: pTGI (converted)) of 4.17 µM, a GI50 (SF-539) of 1.58 µM and an LC50 (SF-539) of 5.89 µM. The TGI (SF-539; read-out: pTGI (converted)) was 3.09 µM, the GI50 (RXF 393) was 1.86 µM and the LC50 (RXF 393) was 5.75 µM. For the same compound, the TGI (RXF 393; read-out: pTGI (converted)) was 3.31 µM, the zone of inhibition at 20 µg/disc (Saccharomyces cerevisiae [6]) was 13 mm and the GI50 (UACC-257) was 1.74 µM. It also gave an LC50 (UACC-257) of 6.03 µM, a TGI (UACC-257; read-out: pTGI (converted)) of 3.24 µM and a zone of inhibition at 20 µg/disc (Saccharomyces cerevisiae [7]) of 19 mm. The GI50 (CAKI-1) was 1.74 µM, the LC50 (CAKI-1) was 6.61 µM and the TGI (CAKI-1; read-out: pTGI (converted)) was 3.39 µM. For the same compound, the GI50 (KM12) was 1.51 µM, the LC50 (KM12) was 5.5 µM and the TGI (KM12; read-out: pTGI (converted)) was 2.88 µM. It also gave a zone of inhibition at 20 µg/disc (Saccharomyces cerevisiae [8]) of 19 mm, a GI50 (HOP-92) of 1.86 µM and an LC50 (50% lethal concentration) (HOP-92) of 6.31 µM. The TGI (HOP-92; read-out: pTGI (converted)) was 3.39 µM, the GI50 (PC-3) was 1.35 µM and the LC50 (PC-3) was 6.03 µM. For the same compound, the TGI (PC-3; read-out: pTGI (converted)) was 2.82 µM, the GI50 (HCC 2998) was 1.82 µM and the LC50 (HCC 2998) was 5.75 µM. For the same compound, the TGI (HCC 2998; read-out: pTGI (converted)) was 3.24 µM, the zone of inhibition at 20 µg/disc (Saccharomyces cerevisiae [9]) was 11 mm and the GI50 (NCI-H522) was 1.58 µM. It also gave an LC50 (NCI-H522) of 6.17 µM, a TGI (NCI-H522; read-out: pTGI (converted)) of 3.16 µM and a GI50 (ACHN) of 1.58 µM. It also gave an LC50 (ACHN) of 5.75 µM, a TGI (ACHN; read-out: pTGI (converted)) of 3.02 µM and a zone of inhibition at 20 µg/disc (Saccharomyces cerevisiae [10]) of 18 mm. It also gave a GI50 (NCI-H460) of 0.457 µM, an LC50 (NCI-H460) of 7.41 µM and a TGI (NCI-H460; read-out: pTGI (converted)) of 1.78 µM. For the same compound, the GI50 (OVCAR-8) was 1.86 µM, the TGI (OVCAR-8; read-out: pTGI (converted)) was 3.55 µM and the Activity (PtK2 [11]) was “Active”. For the same compound, the GI50 (MCF7) was 1.74 µM, the LC50 (MCF7) was 8.91 µM and the TGI (MCF7; read-out: pTGI (converted)) was 3.98 µM. For the same compound, the Activity (PtK2 [12]) was “Active”.
